Experimental data gathered from unrelated publications.
Compare with care: the assays were run in different laboratories.
Organism: Mycobacterium tuberculosis variant bovis BCG
Read-out: microbial growth

SMILES	test system	setting	MIC
CNC(=O)c1cc(Oc2ccc(NC(=O)Nc3ccc(Cl)c(C(F)(F)F)c3)cc2)ccn1	BCG		12.5 µM
Fc1ccc(COc2ccccc2CNCc2ccccc2)cc1	ATCC35734 BCG		> 62.5 µM
CO[C@H]1/C=C/O[C@@]2(C)Oc3c(C)c(O)c4c(O)c(c(/C=N/N5CCN(C)CC5)c(O)c4c3C2=O)NC(=O)/C(C)=C\C=C\[C@H](C)[C@H](O)[C@@H](C)[C@@H](O)[C@@H](C)[C@H](OC(C)=O)[C@@H]1C	BCG		< 0.2 µg/mL
CO[C@H]1/C=C/O[C@@]2(C)Oc3c(C)c(O)c4c(O)c(c(/C=N/N5CCN(C)CC5)c(O)c4c3C2=O)NC(=O)/C(C)=C\C=C\[C@H](C)[C@H](O)[C@@H](C)[C@@H](O)[C@@H](C)[C@H](OC(C)=O)[C@@H]1C	BCG	6 days	< 0.78 µM
COc1ccc(C=CC(=O)c2ccccc2Cl)cc1OC	BCG	7 days	12.5 µg/mL
c1ccc(COc2ccccc2CNCc2cccnc2)cc1	ATCC35734 BCG		> 62.5 µM
COc1ccc(C=CC(=O)c2ccccc2Br)cc1OC	BCG	7 days	25 µg/mL
Fc1ccc(COc2ccccc2CNCc2cccnc2)cc1	ATCC35734 BCG		> 62.5 µM
O=C(Nc1ccc2c(c1)OC(F)(F)O2)Nc1ccc(Cl)c(C(F)(F)F)c1	BCG		3 µM
COc1ccc(C=CC(=O)c2ccc(Cl)cc2Cl)cc1OC	BCG	7 days	200 µg/mL
